Published values collected from several papers.
Lines come from different studies, so protocols differ.
Target: Tyrosine-protein kinase FRK (FRK, Homo sapiens, UniProt P42685)

O=c1c2ccccc2[nH]c(=S)n1CCN1CCC(=C(c2ccc(F)cc2)c2ccc(F)cc2)CC1 — remaining activity (enzyme activity; inhibitor; 0.5 µM): 100%
CN([C@@H]1CCc2c(CC(=O)O)c3cc(S(C)(=O)=O)ccc3n2C1)S(=O)(=O)c1ccc(F)cc1 — remaining binding (cell-free assay; competition with immobilised ligand; 1 µM): 100%
CCN(CC)CCNC(=O)c1c(C)[nH]c(/C=C2\C(=O)Nc3ccc(F)cc32)c1C — inhibition (enzyme activity; inhibitor; 10 µM): 93%
CC(=O)N1CCC(c2ccc(C(=O)NC3=NCCN3)cc2C(F)(F)F)CC1 — remaining binding (cell-free assay; competition with immobilised ligand; 1 µM): 97%
O=C1Nc2ccc(Cl)cc2C1=Cc1cc(Cl)c(O)c(Cl)c1 — remaining signal (cell-free assay; 0.5 µM): 70.3%
CC(C)(C)c1nc(-c2cccc(NS(=O)(=O)c3c(F)cccc3F)c2F)c(-c2ccnc(N)n2)s1 — remaining activity (enzyme activity; inhibitor; radiometric; 1 µM): 111%
Cc1ccc(Nc2nccc(N(C)c3ccc4c(C)n(C)nc4c3)n2)cc1S(N)(=O)=O — remaining signal (cell-free assay; 0.5 µM): 58.1%
CC(C)(O)[C@H]1CC[C@H](Nc2ccc3ncc(-c4cccc(C(F)(F)F)c4)n3n2)CC1 — remaining activity (enzyme activity; inhibitor; 1 µM): 57.7%
CCN(CC)c1ccc(C2=NNC(=O)CC2C)cc1[N+](=O)[O-] (stereo not shown) — remaining activity (enzyme activity; inhibitor; 10 µM): 83%
CN1CC(Oc2cnc(C#N)cc2-c2ccn3nc(NC(=O)C4CC4)cc3c2)C1 — inhibition (enzyme activity; inhibitor; 1 µM): 0%
CC/C(=N\NC(=O)NCc1cccc(O)c1)c1ccc(O)c(C)c1O — inhibition (enzyme activity; inhibitor; 0.1 µM): 0.5%
O=C1NC(=O)c2cc(Nc3ccc(F)cc3)c(Nc3ccc(F)cc3)cc21 — remaining signal (cell-free assay; 0.5 µM): 97.2%
C[C@@]1(Cc2ccc(C#N)cc2)C(=O)N(c2cc(Cl)cc(Cl)c2)c2ncc(C(=O)NC3(c4nc(C5CCC5)no4)CC3)n21 — remaining binding (cell-free assay; competition with immobilised ligand; 1 µM): 81%
COc1cc2ncnc(Nc3ccc(Oc4ccccc4)c(C)c3C)c2cc1OC — inhibition (enzyme activity; inhibitor; 1 µM): 20%
O=C(Nc1cnn(-c2csc(C(=O)NC3COC3)c2)c1)Nc1ccccc1Cl — remaining activity (enzyme activity; inhibitor; 5 µM): 97.4%
CNC(=O)c1cc2c(Oc3ccc(NC(=O)C4(C(=O)Nc5ccc(F)cc5)CC4)cc3)ccnc2cc1OC — inhibition (enzyme activity; inhibitor; radiometric; 1 µM): 99%
CC(=O)Nc1c(C(C)=O)c(=O)n(C)c2nc(-c3ccc(Cl)cc3Cl)c(-c3ccc(Cl)cc3)cc12 — remaining binding (cell-free assay; competition with immobilised ligand; 1 µM): 100%
CCCOc1ccc(OC)c(F)c1C(=O)c1ccc(C(=O)N[C@@H]2CNC[C@H]2NC(=O)c2ccc3[nH]ncc3c2)cc1 — remaining activity (enzyme activity; inhibitor; 10 µM): 96%
CCOCCn1cc(C(=O)Nc2ccc(-n3nc(-c4cccnc4)cc3C(F)(F)F)cn2)ccc1=O — remaining binding (cell-free assay; competition with immobilised ligand; 1 µM): 100%
Cc1ccc(C(=O)Nc2ccc(CN3CCN(C)CC3)c(C(F)(F)F)c2)cc1C#Cc1cnc2cccnn12 — remaining activity (enzyme activity; inhibitor; 23.5 nM): 16%
Cc1nc(N2CC[C@@H](O)C2)ncc1-c1cc(C(F)(F)F)cc2[nH]ncc12 — remaining binding (cell-free assay; competition with immobilised ligand; 1 µM): 98%
COc1cc2nccc(Oc3ccc(NC(=O)c4c5n(n(-c6ccc(F)cc6)c4=O)CCCC5)cc3)c2cc1OC — inhibition (enzyme activity; inhibitor; 0.1 µM): 86%
